Data taken from ChEMBL document CHEMBL1156185, “A class of 3S-2-aminoacyltetrahydro-beta-carboline-3-carboxylic acids: their facile synthesis, inhibition for platelet activation, and high in vivo anti-thrombotic potency” (J Med Chem, 2010).
Structures can show the parent of a compound that is named as a salt.

Key:
[1] = Antiplatelet aggregation activity against platelet-activating factor-induced pig platelet aggregation after 5 mins by aggregometer; format: functional, cell-based; settings: Sus scrofa
Summary of the method: (§1)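 Pig blood from six pigs was spun at 1000 rpm for 10 min to give PRP, then at 1500g for 10 min to give PPP. PRP was adjusted to 2 × 10⁸ platelets/mL with autologous PPP. Test agent or NS was added at final 100 µM–1 nM. Agonists were at final concentrations of ADP 10 µM, AA 350 µM, PAF 0.1 µM and thrombin 0.1 U/mL. Light-transmission peak was read at 37 °C over 5 min, in sextuplicate. IC50 was taken from the concentration–inhibition curve.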

Platelet [2] = test: Ratio of IC50 for thrombin-induced pig platelet aggregation to IC50 for ADP-induced pig platelet aggregation; format: functional, Sus scrofa
Summary of the method: (§2)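 Fold ratios of IC50 values. Each IC50 came from pig PRP (2 × 10⁸ platelets/mL) light-transmission aggregometry at 37 °C for 5 min, in sextuplicate, with final ADP 10 µM, AA 350 µM, PAF 0.1 µM or thrombin 0.1 U/mL.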

Platelet [3] = test: Ratio of IC50 for arachidonic acid-induced pig platelet aggregation to IC50 for ADP-induced pig platelet aggregation; format: functional, Sus scrofa; summary of the method: as §2
Platelet [4] = test: Ratio of TCCA IC50 to compound IC50 for ADP-induced pig platelet aggregation; format: functional, Sus scrofa; summary of the method: as §2
[5] = Antiplatelet aggregation activity against arachidonic acid-induced pig platelet aggregation after 5 mins by aggregometer; format: functional, cell-based; settings: Sus scrofa; summary of the method: as §1
[6] = Antiplatelet aggregation activity against thrombin-induced pig platelet aggregation after 5 mins by aggregometer; format: functional, cell-based; settings: Sus scrofa; summary of the method: as §1
[7] = Antiplatelet aggregation activity against ADP-induced pig platelet aggregation after 5 mins by aggregometer; format: functional, cell-based; settings: Sus scrofa; summary of the method: as §1
Rattus norvegicus [8] = test: Antithrombotic activity in Wistar rat arterioveinos cannula model assessed as reduction of thrombus weight at 100 nmol/kg, iv; format: functional
Summary of the method: (§3)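 Male Wistar rats, 250–300 g. Agents were dissolved in NS and kept on ice. Heparin sodium was injected into a thread-containing polyethylene cannula, then NS or agent was injected intravenously. The cannula joined the right carotid artery to the left jugular vein, and blood flowed through it for 15 min. Wet thrombus weight on the thread was recorded as mean ± SD, n = 12.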

Platelet [9] = test: Ratio of IC50 for platelet-activating factor-induced pig platelet aggregation to IC50 for ADP-induced pig platelet aggregation; format: functional, Sus scrofa; summary of the method: as §2
Rattus norvegicus [10] = test: Antithrombotic activity in Wistar rat arterioveinos cannula model assessed as reduction of thrombus weight at 10 nmol/kg, iv; format: functional; summary of the method: as §3
Rattus norvegicus [11] = test: Antithrombotic activity in Wistar rat arterioveinos cannula model assessed as reduction of thrombus weight at 100 nmol/kg, po; format: functional
Summary of the method: (§4)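 Male Wistar rats received agent in NS, or NS alone, orally. Blood then passed from the right carotid artery to the left jugular vein through a thread-containing polyethylene cannula for 15 min. Wet thrombus weight was reported as mean ± SD, n = 12.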

Rattus norvegicus [12] = test: Antithrombotic activity in Wistar rat arterioveinos cannula model assessed as reduction of thrombus weight at 1 nmol/kg, iv; format: functional; summary of the method: as §3
Rattus norvegicus [13] = test: Antithrombotic activity in Wistar rat arterioveinos cannula model assessed as reduction of thrombus weight at 167 umol/kg, po; format: functional; summary of the method: as §4
Rattus norvegicus [14] = test: Antithrombotic activity in Wistar rat arterioveinos cannula model assessed as reduction of thrombus weight at 167 umol/kg, iv; format: functional; summary of the method: as §3
Rattus norvegicus [15] = test: Antithrombotic activity in Wistar rat arterioveinos cannula model assessed as reduction of thrombus weight at 5 umol/kg, iv; format: functional; summary of the method: as §3
[16] = Antiplatelet aggregation activity against collagen-induced platelet; format: functional, cell-based

| SMILES | IC50 [1] | Ratio IC50 (Platelet [2]) | Ratio IC50 (Platelet [3]) | Ratio IC50 (Platelet [4]) | IC50 [5] | IC50 [6] | IC50 [7] | Thrombus weight (Rattus norvegicus [8]) | Ratio IC50 (Platelet [9]) | IC50 [16] | further results |
| --- | --- | --- | --- | --- | --- | --- | --- | --- | --- | --- | --- |
| N[C@@H](Cc1ccccc1)C(=O)N1Cc2[nH]c3ccccc3c2C[C@H]1C(=O)O | 19 nM | 3.1 | 2.9 | 72 | 28.6 nM | 30.2 nM | 9.8 nM | 17.25 mg | 1.9 |  |  |
| CC(C)[C@H](N)C(=O)N1Cc2[nH]c3ccccc3c2C[C@H]1C(=O)O | 17.7 nM | 4.2 | 3.5 | 90 | 27.3 nM | 32.5 nM | 7.8 nM | 18.56 mg | 2.3 |  |  |
| N[C@@H](CO)C(=O)N1Cc2[nH]c3ccccc3c2C[C@H]1C(=O)O | 16.1 nM | 3.6 | 3 | 81 | 26.2 nM | 30.8 nM | 8.66 nM | 16.25 mg | 1.9 |  |  |
| N[C@@H](Cc1ccc(O)cc1)C(=O)N1Cc2[nH]c3ccccc3c2C[C@H]1C(=O)O | 15.1 nM | 3.7 | 3.2 | 90 | 25.2 nM | 28.4 nM | 7.76 nM | 15.49 mg | 1.9 |  |  |
| C[C@@H](O)[C@H](N)C(=O)N1Cc2[nH]c3ccccc3c2C[C@H]1C(=O)O | 14.8 nM | 3.6 | 3.1 | 90 | 24.6 nM | 27.8 nM | 7.81 nM | 15.72 mg | 1.9 |  |  |
| CC[C@H](C)[C@H](N)C(=O)N1Cc2[nH]c3ccccc3c2C[C@H]1C(=O)O | 12.6 nM | 4.1 | 3.6 | 107 | 23.9 nM | 27 nM | 6.56 nM | 13.74 mg | 1.9 |  | Activity (Rattus norvegicus [10]): 18.12 mg; Activity (Rattus norvegicus [11]): 13.88 mg; Activity (Rattus norvegicus [12]): 25.43 mg |
| CC(=O)Oc1ccccc1C(=O)O [ASPIRIN] |  |  |  |  |  |  |  |  |  |  | Activity (Rattus norvegicus [13]): 17.9 mg; Activity (Rattus norvegicus [14]): 15.21 mg |
| O=C(O)[C@@H]1Cc2c([nH]c3ccccc23)CN1 [CYCLOMETHYLTRYPTOPHAN] | 752 nM |  |  |  | 866 nM | 982 nM | 701 nM |  |  |  | Activity (Rattus norvegicus [15]): 18.79 mg |
| COc1ccc2c3c([nH]c2c1)C(C)=NCC3 [HARMALINE] |  |  |  |  |  |  |  |  |  | > 130000 nM |  |
| CC1=NCCc2c1[nH]c1cc(O)ccc21 [HARMALOL] |  |  |  |  |  |  |  |  |  | > 130000 nM |  |
| Cc1nccc2c1[nH]c1ccccc12 [HARMAN] |  |  |  |  |  |  |  |  |  | > 130000 nM |  |
| COc1ccc2c(c1)[nH]c1c(C)nccc12 [HARMINE] |  |  |  |  |  |  |  |  |  | > 130000 nM |  |
| Cc1nccc2c1[nH]c1cc(O)ccc12 [HARMOL HYDROCHLORIDE] |  |  |  |  |  |  |  |  |  | > 130000 nM |  |
| c1ccc2c(c1)[nH]c1cnccc12 [NORHARMANE] |  |  |  |  |  |  |  |  |  | > 130000 nM |  |
